Data published in ChEMBL document CHEMBL4411269, “Required Immunoproteasome Subunit Inhibition Profile for Anti-Inflammatory Efficacy and Clinical Candidate KZR-616 ((2 S,3 R)- N-(( S)-3-(Cyclopent-1-en-1-yl)-1-(( R)-2-methyloxiran-2-yl)-1-oxopropan-2-yl)-3-hydroxy-3-(4-methoxyphenyl)-2-(( S)-2-(2-morpholinoacetamido)propanamido)propenamide)” (J Med Chem, 2018).
≈ marks a conversion by molar mass, not a printed value. Calls of active or inactive are those of the source. No cut-off for these calls is given here.

Legend:
[1] = biological target: T1, Proteasome subunit beta type-5 (Mus musculus, UniProt O55234); experiment: Inhibition of 20S proteosome beta 5 in mouse A20 cells by ELISA; assay type: cell-based
T1 sequence (O55234 whole entry): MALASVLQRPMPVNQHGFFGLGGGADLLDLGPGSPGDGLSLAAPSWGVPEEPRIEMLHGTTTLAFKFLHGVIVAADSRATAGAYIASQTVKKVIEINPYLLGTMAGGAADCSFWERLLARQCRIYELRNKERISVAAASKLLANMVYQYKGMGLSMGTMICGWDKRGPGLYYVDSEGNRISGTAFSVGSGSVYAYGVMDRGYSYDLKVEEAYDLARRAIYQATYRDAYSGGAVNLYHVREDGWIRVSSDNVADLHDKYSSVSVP

[2] = biological target: T2, Proteasome subunit beta type-8 (Mus musculus, UniProt P28063); experiment: Inhibition of LMP7 in mouse A20 cells by ELISA; assay type: cell-based
T2 sequence (P28063 whole entry): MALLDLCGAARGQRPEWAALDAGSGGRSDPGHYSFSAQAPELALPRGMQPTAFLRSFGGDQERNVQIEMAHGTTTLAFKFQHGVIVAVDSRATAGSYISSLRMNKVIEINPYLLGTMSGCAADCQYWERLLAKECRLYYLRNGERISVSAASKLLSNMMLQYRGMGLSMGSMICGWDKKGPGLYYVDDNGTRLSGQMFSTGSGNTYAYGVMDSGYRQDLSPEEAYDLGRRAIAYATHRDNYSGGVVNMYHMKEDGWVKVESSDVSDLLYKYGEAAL
Procedure, shortened: (§1)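 Mouse A20 B-cell lymphoma cell lysate (1 mg/mL, hypotonic 20 mM Tris pH 8, 5 mM EDTA) treated with serially diluted compound for 1 h at 25 °C. Then 5 μM biotinylated active-site probe for 2 h at 25 °C, guanidine denaturation and streptavidin bead capture. Subunit-specific antibody and HRP chemiluminescence, signal normalized to protein, IC50 from percent activity versus DMSO controls.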

[3] = biological target: T3, Proteasome subunit beta type-9 (Homo sapiens, UniProt P28065); experiment: Inhibition of LMP2 in human MOLT4 cells by ELISA; assay type: cell-based
T3 sequence (P28065 whole entry): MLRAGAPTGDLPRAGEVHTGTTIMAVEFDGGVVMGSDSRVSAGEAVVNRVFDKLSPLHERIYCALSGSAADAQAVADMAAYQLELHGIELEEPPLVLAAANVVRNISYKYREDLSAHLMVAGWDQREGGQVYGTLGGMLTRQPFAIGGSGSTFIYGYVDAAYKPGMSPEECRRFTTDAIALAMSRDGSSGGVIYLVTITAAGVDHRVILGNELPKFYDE

[4] = Solubility of the compound in phosphate buffer at pH 7.2 at 10 mg/ml after 24 hrs by HPLC-UV method; assay type: physicochemical
Procedure, shortened: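 Compound shaken at a target 10 mg/mL in 50 mM potassium phosphate buffer for 24 h at 25 °C, then centrifuged at 15 000 rpm for 15 min. Supernatant diluted 100-fold in DMSO and quantified by HPLC-UV (220/254/280 nm) against a three-level DMSO standard curve, in duplicate.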

[5] = biological target: T4, Proteasome subunit beta type-9 (Mus musculus, UniProt P28076); experiment: Inhibition of LMP2 in mouse A20 cells by ELISA; assay type: cell-based; procedure, shortened: as §1
T4 sequence (P28076 whole entry): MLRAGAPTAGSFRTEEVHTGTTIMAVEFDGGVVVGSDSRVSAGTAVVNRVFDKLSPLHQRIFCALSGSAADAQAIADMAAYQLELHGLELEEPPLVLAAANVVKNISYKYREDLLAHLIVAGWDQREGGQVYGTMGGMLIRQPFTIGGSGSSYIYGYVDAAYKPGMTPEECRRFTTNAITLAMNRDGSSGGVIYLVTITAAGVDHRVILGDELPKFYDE

[6] = biological target: T5, Proteasome subunit beta type-8 (Homo sapiens) (UniProt P28062); experiment: Inhibition of LMP7 in human PBMC at 250 nM by ELISA
T5 sequence (whole entry): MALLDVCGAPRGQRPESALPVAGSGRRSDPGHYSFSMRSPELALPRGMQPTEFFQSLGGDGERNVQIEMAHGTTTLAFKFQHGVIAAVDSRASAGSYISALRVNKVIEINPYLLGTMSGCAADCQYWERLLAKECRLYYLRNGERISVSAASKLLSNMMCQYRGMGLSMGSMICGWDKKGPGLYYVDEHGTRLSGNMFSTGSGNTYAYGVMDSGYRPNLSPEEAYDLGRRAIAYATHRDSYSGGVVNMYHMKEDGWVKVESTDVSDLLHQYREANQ
Procedure, shortened: (§2)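 Cryopreserved healthy-donor human PBMC in RPMI 1640 with 5% heat-inactivated FBS, exposed to compound (0.1% DMSO final) for 1 h at 37 °C, 5% CO2, then washed. Subunit-specific active-site occupancy read by ProCISE: biotinylated active-site probe binding, denaturation, streptavidin capture, subunit-specific antibody and HRP chemiluminescence. Signal normalized to protein and expressed relative to DMSO controls.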

PBMC [7] = experiment: Antiinflammatory activity in human PBMC assessed as reduction in LPS-stimulated TNF-alpha expression at 250 nM preincubated for 1 hr followed by LPS stimulation measured after 24 hrs by ELISA; assay type: functional, cell-based
Procedure, shortened: (§3)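 Cryopreserved healthy-donor PBMC in RPMI 1640 with 5% heat-inactivated FBS, 250 000 cells/well. Compound (0.1% DMSO final) for 1 h at 37 °C, 5% CO2, then 4 washes with medium. Stimulated with 1 μg/mL LPS for 24 h; supernatant TNFα, IL-6 and IL-12/23p40 by electrochemiluminescent immunoassay. Mean level relative to DMSO controls, n = 6.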

PBMC [8] = experiment: Antiinflammatory activity in human PBMC assessed as reduction in anti-CD3/CD28 antibody-stimulated TNF-alpha expression at 250 nM preincubated for 1 hr followed by anti-CD3/CD28 antibody stimulation measured after 24 hrs by ELISA; assay type: functional, cell-based
Procedure, shortened: (§4)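 Healthy-donor PBMC, thawed from cryopreservation, 250 000 cells/well in RPMI 1640/5% FBS. Pretreated 1 h at 37 °C with compound alone or combined (0.1% DMSO final), washed 4 times, then stimulated 24 h with anti-CD3 and anti-CD28 antibodies. TNFα and IFNγ in supernatants by electrochemiluminescent ELISA; expressed relative to DMSO-treated controls (n = 6).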

PBMC [9] = experiment: Antiinflammatory activity in human PBMC assessed as reduction in LPS-stimulated p40 subunit of […] expression at 250 nM preincubated for 1 hr followed by LPS stimulation measured after 24 hrs by ELISA; assay type: functional, cell-based; procedure, shortened: as §3
PBMC [10] = experiment: Antiinflammatory activity in human PBMC assessed as reduction in LPS-stimulated IL-6 expression at 250 nM preincubated for 1 hr followed by LPS stimulation measured after 24 hrs by ELISA; assay type: functional, cell-based; procedure, shortened: as §3
[11] = biological target: T6, Proteasome subunit beta type-10 (Mus musculus, UniProt O35955); experiment: Inhibition of MECL1 in mouse A20 cells by ELISA; assay type: cell-based; procedure, shortened: as §1
T6 sequence (O35955 whole entry): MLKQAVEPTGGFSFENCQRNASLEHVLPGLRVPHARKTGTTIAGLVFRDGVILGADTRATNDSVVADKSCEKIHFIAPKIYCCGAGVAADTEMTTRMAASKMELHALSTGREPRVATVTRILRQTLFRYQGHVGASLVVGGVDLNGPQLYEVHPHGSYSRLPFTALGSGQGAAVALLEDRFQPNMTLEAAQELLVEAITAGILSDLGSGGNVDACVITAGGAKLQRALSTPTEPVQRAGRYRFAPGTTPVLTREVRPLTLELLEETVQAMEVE

PBMC [12] = experiment: Antiinflammatory activity in human PBMC assessed as reduction in anti-CD3/CD28 antibody-stimulated IFN-gamma expression at 250 nM preincubated for 1 hr followed by anti-CD3/CD28 antibody stimulation measured after 24 hrs by ELISA; assay type: functional, cell-based; procedure, shortened: as §4
[13] = biological target: T7, Proteasome subunit beta type-9 (Homo sapiens) (UniProt P28065); experiment: Inhibition of LMP2 in human PBMC at 250 nM by ELISA; procedure, shortened: as §2
T7 sequence (whole entry): T3 sequence (P28065 whole entry)

[14] = biological target: T8, Proteasome subunit beta type-8 (Homo sapiens, UniProt P28062); experiment: Inhibition of LMP7 in human MOLT4 cells by ELISA; assay type: cell-based
T8 sequence (P28062 whole entry): T5 sequence (whole entry)

[15] = biological target: T9, Proteasome Macropain subunit MB1 (Homo sapiens, UniProt P28074); experiment: Inhibition of 20S proteosome beta 5 in human MOLT4 cells by ELISA; assay type: cell-based
T9 sequence (P28074 whole entry): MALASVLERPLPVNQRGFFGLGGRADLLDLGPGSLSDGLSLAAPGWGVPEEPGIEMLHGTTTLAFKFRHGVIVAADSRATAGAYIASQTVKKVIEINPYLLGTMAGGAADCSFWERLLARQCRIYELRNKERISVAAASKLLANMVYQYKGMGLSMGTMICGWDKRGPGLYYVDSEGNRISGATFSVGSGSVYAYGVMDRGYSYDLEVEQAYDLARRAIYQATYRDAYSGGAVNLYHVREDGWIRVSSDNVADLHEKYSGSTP

Row | IC50 [1] | IC50 [2] | IC50 [3] | solubility at 24 h [4] | IC50 [14] | IC50 [15] | Structure (SMILES) | IC50 [5] | inhibition [6] | Activity (PBMC [7]) | Activity (PBMC [8]) | inhibition (PBMC [9]) | Activity (PBMC [10]) | IC50 [11] | Activity (PBMC [12]) | inhibition [13]
1 | 694 nM | 110 nM | 223 nM | 2730 µg/mL (≈ 4790 µM) |  |  | COc1ccc(C[C@H](NC(=O)[C@H](C)NC(=O)CN2CCOCC2)C(=O)N[C@@H](CC2=CCCC2)C(=O)[C@@]2(C)CO2)cc1 |  |  |  |  |  |  |  |  | 
2 | 118 nM | 141 nM |  | 12.1 µg/mL (≈ 21.5 µM) |  |  | COc1ccc(C[C@H](NC(=O)[C@@H](C)NC(=O)C2CCCCC2)C(=O)N[C@@H](Cc2ccccc2)C(=O)[C@@]2(C)CO2)cc1 |  |  |  |  |  |  |  |  | 

Second part, the compound before the results:

Row | Structure (SMILES) | IC50 [1] | IC50 [2] | IC50 [3] | solubility at 24 h [4] | IC50 [14] | IC50 [15] | IC50 [5] | inhibition [6] | Activity (PBMC [7]) | Activity (PBMC [8]) | inhibition (PBMC [9]) | Activity (PBMC [10]) | IC50 [11] | Activity (PBMC [12]) | inhibition [13]
3 | COc1ccc(C[C@H](NC(=O)[C@H](C)NC(=O)CN2CCOCC2)C(=O)N[C@@H](Cc2ccccc2)C(=O)[C@@]2(C)CO2)cc1 | 401 nM | 98 nM |  | < 0.5 µg/mL |  |  | 328 nM | Active | Active | Active | Active | Active | 699 nM | Active | Active
4 | CC1=C(C(=O)N[C@@H](C)C(=O)N[C@@H](Cc2c[nH]c3ccccc23)C(=O)N[C@@H](Cc2ccccc2)C(=O)[C@@]2(C)CO2)Cc2ccccc21 | 47 nM | 50 nM |  | 1.85 µg/mL (≈ 2.99 µM) | 38 nM | 54 nM |  |  |  |  |  |  |  |  | 
5 | COc1ccc(C[C@H](NC(=O)[C@@H](C)NC(=O)[C@H]2CC[C@H](O)CC2)C(=O)N[C@@H](CC2CCC2)C(=O)[C@@]2(C)CO2)cc1 | 6810 nM | 556 nM |  | 979 µg/mL (≈ 1760 µM) |  |  |  |  |  |  |  |  |  |  | 
